Compound activity from PubChem BioAssay.
Rows were chosen to be rich in hits. Some 2.5% of all compounds tested hit in one or more screens of this group.
NTR1 ag: activates human neurotensin receptor 1; P30989; NTR1-U2OS beta-arrestin-GFP spot imaging, agonist mode; activation, % at 20 µM; 0.17% of 330,000 active; AID 493036;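 active = activation at or above 40% of the spot to cytoplasm intensity ratio, with at least 20 cells analyzed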;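 note: 0% = DMSO without peptide and 100% = 100 nM NTR1 peptide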
Exocytosis inh: blocks lytic granule exocytosis. TALL-104 LAMP-1 surface exposure, flow cytometry; cells stimulated with thapsigargin and PMA. inhibition, % at 10 µM. 0.66% of 360,000 active;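 active = inhibition above about 55%, limit read from the data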
HGIII-sPLA2 inh: Inhibits HGIII-sPLA2 liposome hydrolysis, primary screen. Q9NZ20. QFRET BODIPY PC-A2 liposome hydrolysis, fluorescence. inhibition, % at 12.2 µM. 0.56% of 370,000 active;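 active = inhibition above mean plus 3 SD of compounds lying within the high and low control bounds, cut at about 19% in these data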;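 note: 0% = median of test compound wells and 100% = no enzyme DMSO wells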
MC4R ag barr: human MC4R agonism via beta-arrestin; P32245; U2OS MC4R beta-arrestin complementation, luminescence; percent of melanotan II response, DMSO zero; activation, % at 8.9 µM; 0.98% of 360,000 active;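 active = activation above a per-plate cutoff, the mean activation of sample wells on that plate plus 3 SD, cut at about 8% in these data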
Target sequence (P32245 whole entry, looked up): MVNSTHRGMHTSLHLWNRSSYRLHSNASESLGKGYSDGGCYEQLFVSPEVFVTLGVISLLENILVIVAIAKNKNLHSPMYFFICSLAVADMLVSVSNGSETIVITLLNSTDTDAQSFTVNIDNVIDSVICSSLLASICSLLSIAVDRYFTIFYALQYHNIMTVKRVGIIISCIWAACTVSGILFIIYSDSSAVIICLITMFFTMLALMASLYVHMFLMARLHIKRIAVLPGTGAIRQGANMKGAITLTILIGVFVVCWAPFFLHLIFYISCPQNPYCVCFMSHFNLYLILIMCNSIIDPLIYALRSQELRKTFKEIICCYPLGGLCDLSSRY
MC4R antag cAMP: blocks human MC4R cAMP signaling; P32245; 0.48% of 360,000 active; inhibition, % at 6.5 µM; MC4R-expressing cells, MTII-stimulated cAMP, LANCE TR-FRET; AID 540295;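 active = inhibition above its plate's cutoff, the mean of tested wells on that plate plus 3 SD, cut at about 29% in these data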;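 note: 0% = Melanotan II alone and 100% = Melanotan II plus saturating MCL0020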
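Assay system: human MC4R-expressing U2OS cells; reagent: Melanotan II stimulation of cells; dosing: 6.5 µM single dose; timing: compound 30 min, challenge 1 h, detection 1 h; signal: TR-FRET cAMP assay; replicates: one well per compound, no replicates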
A1 inh: inhibitors of the anti-apoptotic protein A1, read as caspase activation; caspase activation, % (test concentration not listed); 0.066% of 330,000 active; MEF A1-2A-BIM cells, Caspase-Glo 3/7 luminescence, 3 h; percent of clofoctol response, vehicle zero;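 active = over half of replicate activation scores above 10%, or exactly half above 10 with the replicate mean above 10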
MC4R barr ag: human MC4R beta-arrestin agonism confirmation; shares compounds with MC4R ag barr; U2OS MC4R beta-arrestin recruitment, luminescence; scaled DMSO 0%, Melanotan II 100%; activation, % at 8.9 µM; 31% of 2,400 active;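 active = mean activation across replicates above the hit cutoff set in the earlier primary screen, cut at about 8% in these data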
MOR-DOR barr ag: OPRM1-OPRD1 heterodimer agonism counter-screen | AID 602194 | 5.8% of 2,400 active | activation, % at 9.2 µM | shares compounds with MC4R ag barr | U2OS PathHunter beta-arrestin, beta-gal luminescence; percent of deltorphin B response, DMSO zero;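 active = mean activation across replicates exceeds the hit threshold derived in the earlier primary screen, cut at about 18% in these data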;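 note: 100% = deltorphin B at 0.9 µM final and 0% = DMSO alone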
An asterisk follows results filed as active; ? = inconclusive; · = not tested or not shown.

SMILES	NTR1 ag	Exocytosis inh	HGIII-sPLA2 inh	MC4R ag barr	MC4R antag cAMP	A1 inh	MC4R barr ag	MOR-DOR barr ag
CC1CC(C)CN(S(=O)(=O)c2ccc(C(=O)Nc3sccc3C(N)=O)cc2)C1 (stereo unspecified)	19	0	-2	13*	5	-1	14*	11
Nc1nc(CCl)nc(Nc2cccc3ccccc23)n1	6	16	-1	26*	7	2	19*	43*
COc1ccc(C(=O)Cc2cc(OC)c(OC)cc2[N+](=O)[O-])cc1	1	4	2	1	7	1	·	·
COc1ccc(C(=O)Nc2ccc(N3CCCCC3)cc2)cc1Br	3	-3	8	13*	-2	-5	2	8
CCN(CC(=O)NCc1ccc(Cl)cc1)Cc1cc(=O)n2ccsc2n1	0	12	1	-1	-4	0	·	·
Cc1cc(C)nc(SCc2nnc(SCC(=O)Nc3ccc(Cl)c(C(F)(F)F)c3)o2)n1	1	5	-15	11*	10	-1	7	9
O=C(NC1CCCCC1)O[C@H]1CC[C@@]23CCCN2C(=O)CCC[C@H]3C1	·	·	5	·	·	·	·	·
COc1cccc(C(=O)N[C@H](C(=O)N2CCC[C@H]2C(=O)NCCc2ccccc2Cl)c2ccccc2)c1	·	·	-6	·	·	·	·	·
CC1(C)CC[C@]2(CO)CC[C@]3(C)C(=CCC4[C@@]5(C)CC[C@H](O)[C@@](C)(CO)C5CC[C@]43C)[C@@H]2C1 (stereo partly specified)	8	18	-2	11*	5	1	15*	3
CS(=O)(=O)N1CCN(c2ccc(NC(=O)c3ccc(-c4ccc(Cl)cc4)o3)cc2)CC1	16	-5	-1	12*	1	0	-1	9
CS(=O)(=O)c1nc(S(=O)(=O)c2ccc(Cl)cc2)c(NCCN2CCOCC2)s1	-1	2	0	0	-7	0	·	·
Cc1ccc(-c2ccc(CCC(=O)O)n2-c2ccc(C(=O)O)cc2)cc1	1	9	-26	-2	3	-1	·	·
O=C(CSc1ccc(Cl)cc1)Nc1cc(-c2nc3ncccc3o2)ccc1Cl	14	·	1	·	·	0	·	·
CO/N=C(\c1nonc1N)N1CCN(c2ccc([N+](=O)[O-])cc2Cl)CC1	4	-4	-6	-1	9	0	·	·
O=C(Nc1ccc2oc(=O)ccc2c1)c1ccc(-c2cccc(Cl)c2)o1	8	3	-3	20*	21	0	0	8
O=C(CSc1nnc(-c2ccc(Br)cc2)o1)Nc1cccc(C(=O)O)c1	0	0	4	-1	14	0	·	·
CCNC(=O)C[C@H]1CC[C@H]2[C@@H](COc3ccc(NC(=O)Nc4ccccc4)cc3C(=O)N2C)O1	·	·	-14	·	·	·	·	·
Cc1ccc(-c2nnc(SCC(=O)Nc3ccc4c(c3)OCCO4)n2N)cc1	0	3	3	-2	4	0	·	·
CCOc1cc(/C=N/N=C(\N)c2nonc2N)cc(Br)c1OCc1cccc2ccccc12	1	-1	15	31*	1	6.4*	11*	8
O=C(OCC(=O)N(Cc1ccccc1)Cc1ccccc1)c1cccc(O)c1	2	0	-10	9.7*	3	0	1	7
O=C(N1CCOCC1)C12CC3CC(C1)CC(C(=O)N1CCOCC1)(C3)C2	-2	2	5	1	4	2	·	·
Cc1cc(NC(=O)COC(=O)c2oc3c(ccc4ccccc43)c2C)no1	2	0	1	18*	17	?	6	6
CCOC(=O)C1CCN(C(=O)c2ccc(OCC(=O)Nc3ccc(OCC)cc3)c(OC)c2)CC1	1	0	0	-1	4	0	·	·
CC(C)c1nnc(NC(=O)CSc2nnc(-c3ccco3)o2)s1	0	-4	2	-2	12	1	·	·
O=C(Cn1nc(-c2ccccc2)ccc1=O)Nc1ccc(NC(=O)c2ccccn2)cc1	-1	-1	0	14*	9	0	22*	22*
SMILES	NTR1 ag	Exocytosis inh	HGIII-sPLA2 inh	MC4R ag barr	MC4R antag cAMP	A1 inh	MC4R barr ag	MOR-DOR barr ag
Cc1ccc2nc(-c3ccc(NC(=S)NC(=O)CC(C)C)cc3)sc2c1	0	7	1	0	2	-1	·	·
O=C(Cn1nnc(-c2ccccc2Cl)n1)N/N=C/c1ccc(-c2cccc(Cl)c2)o1	2	-1	12	11*	-11	0	8.9*	3
COC(=O)C1CN(Cc2ccccc2)CCS(=O)(=O)N1Cc1ccc(C(F)(F)F)cc1 (stereo unspecified)	·	·	1	·	·	·	·	·
Cc1cc(F)cc(-c2cc(C(=O)NCC3CCCCC3)[nH]n2)c1	·	-2	0	13*	-3	·	0	5
CC(C)(C)c1ccc(S(=O)(=O)NCC(=O)N2CCN(c3ncccn3)CC2)cc1	·	·	2	·	·	·	·	·
CC(=O)CC[C@H]1CC[C@]2(CCCN(S(C)(=O)=O)C2)O1	·	·	18	·	·	·	·	·
CCCC[C@@H]1CNCCN1CCc1cc(C(F)(F)F)cc(C(F)(F)F)c1	14	-5	16	5	1	1	·	·
CCCc1ccc(C(=O)Cn2nc(C(=O)O)c3ccccc3c2=O)cc1	5	11	-8	10*	6	0	4	5
N#C/C(=C/c1ccc(N2CCCCC2)o1)C(=O)Nc1ccc(Cl)cc1	-3	9	-23	10*	-4	0	1	6
COc1ccc(OCc2n(CC(=O)OC3CC(C)CCC3C(C)C)c3ccccc3[n+]2C)cc1 (stereo unspecified)	28	64*	-176	38*	-6	1	11*	9
Cc1cccc(-n2c(C)cc(/C=C3/C(=N)N4C(c5ccccc5)=CSC4=NC3=O)c2C)c1	2	-11	2	0	-2	-1	·	·
O=C(CCCn1c(SCC(=O)c2ccc(Cl)cc2)nc2ccccc2c1=O)NCc1ccco1	8	-1	-7	19*	10	1	1	29*
O=C(COC(=O)c1ncc(Cl)c(Cl)c1Cl)Nc1ccccc1OC(F)F	1	6	13	4	16	0	·	·
Cc1cc(C(=O)N/N=C2\CCCc3ccccc32)c(C)o1	-1	0	-1	-1	-2	0	·	·
Cc1ccc(NC(=O)c2cc(-c3ccco3)on2)cc1C	3	21	-8	0	13	-3	·	·
COc1cc(NC(=O)CSc2nc3ccccc3c(=O)n2C)ccc1NC(=O)c1ccco1	5	-1	-2	14*	20	-1	0	17
Fc1cccc(/C=N/Nc2cc(N3CCOCC3)ncn2)c1	1	-8	5	-1	0	0	·	·
CCCCCCCCNC(=O)c1cccnc1SCC(=O)Nc1ccccc1OC	9	8	-4	15*	-2	1	8	5
